# In ChEMBL document CHEMBL4680062, “Structure-property studies of an imidazoquinoline chemotype with antitrypanosomal activity” (RSC Med Chem, 2020):
# Experiments:
# [1] = Intrinsic clearance in human liver microsomes by LC/MS/MS analysis; format: ADME, Microsome; settings: read-out: CLH
# [2] = Tmax in NMRI mouse at 10 mg/kg, ip measured up to 24 hrs by LC/MS/MS analysis; format: ADME, organism-based; settings: in vivo
# Procedure, shortened: (§1)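 Female NMRI mice (n=3) dosed IP at a target of 10 mg/kg. Vehicle: 1% DMSO and 99% of a 20% Captisol solution in water. Drug levels measured in peripheral blood.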
# [3] = Drug exposure in NMRI mouse brain at 10 mg/kg, ip measured after 4 hrs by LC/MS/MS analysis; format: ADME, organism-based; settings: in vivo
# [4] = Cmax in NMRI mouse at 10 mg/kg, ip measured up to 24 hrs by LC/MS/MS analysis; format: ADME, organism-based; set-up: route intraperitoneal, dose 10 mg/kg, time <=24; settings: in vivo; procedure, shortened: as §1
# [5] = Half life in NMRI mouse at 10 mg/kg, ip measured up to 24 hrs by LC/MS/MS analysis; format: ADME, organism-based; settings: in vivo; procedure, shortened: as §1
# [6] = Drug exposure in NMRI mouse blood at 10 mg/kg, ip measured after 4 hrs by LC/MS/MS analysis; format: ADME, organism-based; settings: in vivo; procedure, shortened: as §1
# [7] = Ratio of drug level in brain to plasma in NMRI mouse at 10 mg/kg, ip measured up to 24 hrs by LC/MS/MS analysis; format: ADME, organism-based; settings: brain and plasma, read-out: BPR
# [8] = AUC in NMRI mouse at 10 mg/kg, ip measured up to 24 hrs by LC/MS/MS analysis; format: ADME, organism-based; set-up: route intraperitoneal, dose 10 mg/kg, time <=24; settings: in vivo; procedure, shortened: as §1
# [9] = 1-Octanol-aquoues buffer distribution coefficient, log D of compound at pH 7.4 by UPLC-MS based shake flask method; format: physicochemical; settings: 1-octanol/aqueous buffer
# [10] = Intrinsic clearance in Han Wistar rat hepatocytes assessed per million cells at 1 uM by LC/MS/MS analysis; format: ADME, cell-based, Hepatocyte; settings: read-out: CLH
microsomal CLint [1] [µL/min/mg],Tmax [2] [min],Drug uptake [3],Cmax [4] [ng/mL],half-life [5] [min],Drug uptake [6],Kp at 24 h [7],AUC at 24 h [8] [ng·h/mL],logD [9],hepatocyte CLint at 1 µM [10] [µL/min/1e6 cells],Compound
38,30,Not Active,570,78,Not Active,0.026,920,3,7.9,Cn1c(=O)n(-c2ccc(C(C)(C)C#N)cc2)c2c3cc(-c4cn[nH]c4)ccc3ncc21
3,,,,,,,,0.1,1,Cn1c(=O)n(C2CCNCC2)c2c3cc(-c4cn[nH]c4)ccc3ncc21
